Screening data: PubChem, several laboratories
Compounds with a hit are over-represented: about 1.7% of the library has one in this group of screens.
UCH37 inh = inhibitors of human UCH37 deubiquitinase, primary screen, biochemical, Ub-AMC cleavage, fluorescence. purified proteasome/UCH37. inhibition, % (concentration not given with the values). 0.33% of 330,000 active. AID 588478, 2011;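 active = mean inhibition over replicate wells above about 20%, limit read from the data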;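 also: 0% = compound-free wells with enzyme and 100% = wells lacking proteasome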
Target sequence (Q9Y5K5 whole entry, looked up): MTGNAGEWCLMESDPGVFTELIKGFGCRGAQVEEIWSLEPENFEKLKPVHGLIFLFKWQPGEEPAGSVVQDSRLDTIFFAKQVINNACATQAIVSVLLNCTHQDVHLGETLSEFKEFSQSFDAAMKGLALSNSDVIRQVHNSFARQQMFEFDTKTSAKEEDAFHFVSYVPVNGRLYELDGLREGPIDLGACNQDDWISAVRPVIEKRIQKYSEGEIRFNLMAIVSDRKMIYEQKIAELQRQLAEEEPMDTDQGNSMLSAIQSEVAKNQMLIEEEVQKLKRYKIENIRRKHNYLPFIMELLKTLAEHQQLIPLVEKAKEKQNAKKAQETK
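Material: human UCH37 enzyme supplied as purified proteasome complex / Amount: 0.15 nM proteasome as dispensed / Buffer or medium: pH 7.4 Tris-HCl (50 mM) with ovalbumin, ATP-MgCl2, DTT / Times: preincubation 30 min, reaction 25 min, room temperature / Technique: AMC fluorescence from Ub-AMC cleavage, excitation 355 nm, emission 460 nm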
PLCb3 inh = human PLC-beta3 inhibitors, primary screen, biochemical, fluorescence | 1-phosphatidylinositol 4,5-bisphosphate phosphodiesterase beta-3 (Homo sapiens), Q01970 | Purified PLC-beta3, fluorogenic substrate | inhibition, % at 12.2 µM | 0.18% of 370,000 active | AID 720704, 2013; in the data active = inhibition above about 11%;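 also: 0% = median of compound wells on plate and 100% = full blocker control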
Rpn11 block = Rpn11 (PSMD14) deubiquitinase inhibitors, primary screen, biochemical, fluorescence polarization, uHTS; 26S proteasome non-ATPase regulatory subunit 14 (Homo sapiens), O00487; human 26S proteasome, Ub4-pepOG fluorescence polarization; 20S core pre-blocked with epoxomicin; inhibition, % at 20 µM; 0.59% of 360,000 active; AID 588493, 2011;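 active = inhibition at 20 µM, scaled to each plate's controls, above about 33%, limit read from the data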
Target sequence (O00487 whole entry, looked up): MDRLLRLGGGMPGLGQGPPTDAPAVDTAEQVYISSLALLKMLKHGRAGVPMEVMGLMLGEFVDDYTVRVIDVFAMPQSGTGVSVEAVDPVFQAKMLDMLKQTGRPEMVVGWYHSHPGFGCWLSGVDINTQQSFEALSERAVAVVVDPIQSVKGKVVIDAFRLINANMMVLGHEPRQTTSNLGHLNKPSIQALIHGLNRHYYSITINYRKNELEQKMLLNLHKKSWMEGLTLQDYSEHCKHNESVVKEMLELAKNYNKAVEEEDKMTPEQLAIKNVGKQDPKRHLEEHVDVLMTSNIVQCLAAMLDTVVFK
PLC-gamma1 inh = PLC-gamma1 enzyme inhibitors, primary screen, biochemical, fluorescence, purified enzyme; AID 720700, 2013; 1-phosphatidylinositol 4,5-bisphosphate phosphodiesterase gamma-1 (Homo sapiens), P19174; fluorogenic substrate; 0.84% of 370,000 active; inhibition, % at 12.2 µM; in the data active = inhibition above about 9.5%
Rpn11 confirm = Rpn11 (PSMD14) deubiquitinase inhibitors, confirmation, biochemical, fluorescence polarization, single concentration; 29% of 1,900 active; shares compounds with Rpn11 block; purified human 26S proteasome, Ub4-pepOG fluorescence polarization; proteasome pretreated with epoxomicin; inhibition, % at 20 µM
MMP-2 counter = MMP-2 enzyme inhibition, confirmation, counter-screen for RPN11 inhibitor project, biochemical, fluorescence, single concentration. AID 602330, 2012. inhibition, % at 20 µM. shares compounds with Rpn11 block. 4% of 1,900 active. recombinant MMP-2, FRET peptide cleavage fluorescence;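 also: human MMP-2 activated beforehand with APMA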
Thrombin inh = bovine thrombin protease inhibition, confirmation, counter-screen for Rpn11 inhibitor project, biochemical, fluorescence polarization, single concentration. shares compounds with Rpn11 block. bovine thrombin cleavage of Ub4-pepOG. inhibition, % at 20 µM. 13% of 1,900 active;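 active = mean inhibition at least 40% at 20 µM, or signal 3 deviations below plate average, so some actives read negative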;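 also: plate controls were thrombin with DMSO for no effect and buffer wells lacking thrombin for full effect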
* = called active by the depositor; · = not tested or not shown; + = active, no number. Rule as the data show it, unless noted: active = inhibition above about 40%; inactive = the rest.

SMILES	UCH37 inh	PLCb3 inh	Rpn11 block	PLC-gamma1 inh	Rpn11 confirm	MMP-2 counter	Thrombin inh
CC(=NNC(=O)CSc1nc(C)cc(C)n1)c1cccc([N+](=O)[O-])c1	-1	·	·	·	·	·	·
COc1ccccc1NC(=O)CCC(=O)c1ccc(-c2ccccc2)cc1	3	-1	59*	6	6	4	-1
N#CCSc1ccccc1NC(=O)COc1ccc(-c2nnco2)cc1	1	-18	40*	-9	15	-7	13
CC(C)Cc1cc(-c2ccco2)c(C#N)c(N)n1	-50	·	60*	·	-6	-9	-6
O=C(CSc1nc2nc(-c3cccs3)cc(C(F)(F)F)c2c(=O)[nH]1)Nc1ccc(F)c(F)c1	-214	-54	40*	-47	57*	-8	0
N#Cc1c(C(F)(F)F)cc(-c2ccco2)nc1SCc1ccncc1	-86	-172	54*	-145	29	-14	18
Cc1ccc(Cn2c(/C=C/c3ccco3)nc3ccccc32)cc1	-48	-209	59*	-163	38	5	14
Cn1c2ccccc2c(=O)c2c(=O)n(C3CCCCCC3)c(C3CCCCC3)nc21	·	4	146*	0	-4	-40	-7
COc1ccc2c(C=NNc3ccc(C(=O)O)cc3)c[nH]c2c1	-29	·	·	·	·	·	·
N#C/C(=C\c1ccc(-c2ccccc2)cc1)c1nc(-c2ccco2)cs1	2	-11	56*	-20	-2	-14	-5
O=C(O)c1ccc(N2C(=O)/C(=C/C=C/c3ccccc3)SC2=S)cc1	·	-5	21	-7	·	·	·
Cc1cccc(CCNC(=O)CCS(=O)(=O)c2ccc(Br)cc2)c1	·	4	-2	2	·	·	·
CCCCCCCCC[n+]1cccc2c3ccccc3ccc21	-109	·	-9	·	·	·	·
N#Cc1cc(C#N)c(SCC(=O)N2CC(=O)Nc3ccccc32)nc1N	-5	-79	43*	-68	28	-57	23
COc1cc(OC)cc(C(=O)NCCN2C(=O)S/C(=C\c3cccs3)C2=O)c1	4	-4	0	2	·	·	·
O=C(C[C@H]1C[C@H](C(=O)N2CCCCC2)[C@@]2(CCc3ccccc3)c3[nH]c4cc(-c5ccco5)ccc4c3CCN2C1=O)NCc1cccc(C(F)(F)F)c1	-35	-340	61*	-205	11	5	-30
CSc1nc(-c2ccco2)cc(C(F)(F)F)c1C#N	-51	-5	134*	-3	-2	-29	5
O=C(Nn1c(C2CCC2)nc2ccccc2c1=O)C1CCC1	6	0	-6	0	·	·	·
O=C(Nn1cnnc1)c1ccc(Br)s1	2	-2	51*	-2	-11	2	-9
N#Cc1c(C(F)(F)F)cc(-c2ccco2)nc1SCc1ccccn1	-36	-189	·	-147	·	·	·
CCCSc1nnc(CN2CCOCC2)n1C	1	4	122*	4	-12	-49	-18
FC(F)(F)c1nc(N2CCN(c3ccccc3)CC2)nc2c1CCCCC2	1	1	48*	1	-11	-30	-12
O=C(CCCOc1ccc(Cl)cc1Cl)NN=Cc1ccccc1	3	·	·	·	·	·	·
COc1cc(-c2ccc(Nc3ccccc3C(=O)O)c(OC)c2)ccc1Nc1ccccc1C(=O)O	25*	-39	48*	-23	41*	72*	-29
CC1CCCCN1C(=O)Cn1nnc(-c2cccnc2)n1 (stereo not drawn)	-2	-24	-47	-20	·	·	·
SMILES	UCH37 inh	PLCb3 inh	Rpn11 block	PLC-gamma1 inh	Rpn11 confirm	MMP-2 counter	Thrombin inh
Cc1nc(SCc2nc3cc(Cl)c(F)cc3[nH]2)c2oc3ccccc3c2n1	4	-12	75*	-7	64*	-7	36
Cc1sc2nc(SCC(=O)c3cc(C)n(CC4CCCO4)c3C)n(C(C)C)c(=O)c2c1C (stereo not drawn)	2	-1	123*	-2	-6	2	-3
Cn1c(CNc2cccc(Cl)c2)nnc1SCC(=O)OC1CCCCC1	7	-4	0	-1	·	·	·
Cc1ccccc1C=NNC(=O)c1ccc(-n2cnnn2)cc1	1	·	·	·	·	·	·
CC(=O)c1ccc(S(=O)(=O)Nc2ccc(N3CCOCC3)cc2)cc1	1	-4	-3	1	·	·	·
Cn1cncc1C#Cc1ccc2cc(C3(O)CCCCC3)oc(=O)c2c1	3	7	47*	2	90*	6	31
CCOC(=O)c1sc2nc(-c3ccccc3)ccc2c1N	-34	-310	0	-235	·	·	·
COc1ccc2nc(C)cc(SCC(=O)N/N=C/c3c(OC)ccc4ccccc34)c2c1	·	0	51*	1	10	-43	6
O=C(NN=Cc1ccc2cccnc2c1)c1nc2ccccc2c(=O)[nH]1	-63	·	·	·	·	·	·
Cc1onc(-c2c(F)cccc2Cl)c1C(=O)OCC(=O)c1c[nH]c2ccccc12	2	-13	58*	-5	20	-28	-11
Cn1c(=O)c2c(nc(Oc3ccc4c(c3)OCO4)n2Cc2ccc(F)cc2)n(C)c1=O	1	3	+	0	2	-25	4
Oc1c(CN2CCOCC2)cc(CN2CCOCC2)cc1CN1CCOCC1	0	-21	44*	-15	3	-19	3
CC(C)Oc1ccc(Br)cc1C(=O)NN=Cc1c[nH]c2ccccc12	-8	·	·	·	·	·	·
Clc1ccccc1-c1ccc(C=NNc2nncc(-c3ccccc3)n2)o1	8	·	·	·	·	·	·
COc1ccccc1Cc1c(-c2cccc(Br)c2)nc2c(C)cc(Br)cn12	·	-7	42*	-2	15	-7	20
COc1ccc(NC2=Nc3cccc4cccc2c34)cc1	6	-22	50*	-23	24	-27	10
O=c1cc(-c2cccc(F)c2)oc2ccccc12	2	2	41*	0	-19	5	-14
Cn1c(=O)c2cc(S(=O)(=O)NC(C(=O)Nc3cccc(F)c3)c3ccccc3)ccc2n(C)c1=O (stereo not drawn)	5	-4	47*	2	72*	-32	-16
Nc1c(Cl)ncnc1NN=Cc1ccc2ccccc2n1	9	·	·	·	·	·	·
CCCCc1ccc(-c2csc(/C(C#N)=C\c3ccc(C)o3)n2)cc1	1	-26	62*	-19	12	-5	6
COC(=O)c1cc(Br)c(=O)n(CCc2ccc(F)cc2)c1	3	0	93*	0	-16	-20	-16
CC(=NNC(=O)c1ccco1)c1cccc(NC(=O)c2ccc(C)s2)c1	3	·	·	·	·	·	·
